Test results reported in ChEMBL document CHEMBL1821653, “Alcohol-, diol-, and carbohydrate-substituted indenoisoquinolines as topoisomerase I inhibitors: investigating the relationships involving stereochemistry, hydrogen bonding, and biological activity” (2011).

Assays:
SN12C = experiment: Antiproliferative activity against human SN12C cells by SRB assay; assay type: functional
In short: (§1)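 NCI 60-cell-line human tumor panel. Compounds first screened at one dose of 10^-5 M. Selected compounds then tested at five concentrations from 10^-8 to 10^-4 M. GI50 is the concentration giving 50% growth inhibition. GI50 values outside the tested range are assigned 10^-8 M or 10^-4 M.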

[1] = target: T1, DNA topoisomerase 1 (Homo sapiens) (UniProt P11387); experiment: Inhibition of recombinant human TOP1 mediated DNA cleavage after 20 mins by gel electrophoresis relative to camptothecin; parameters: concentration or dose not given beside the values
T1 sequence (whole entry): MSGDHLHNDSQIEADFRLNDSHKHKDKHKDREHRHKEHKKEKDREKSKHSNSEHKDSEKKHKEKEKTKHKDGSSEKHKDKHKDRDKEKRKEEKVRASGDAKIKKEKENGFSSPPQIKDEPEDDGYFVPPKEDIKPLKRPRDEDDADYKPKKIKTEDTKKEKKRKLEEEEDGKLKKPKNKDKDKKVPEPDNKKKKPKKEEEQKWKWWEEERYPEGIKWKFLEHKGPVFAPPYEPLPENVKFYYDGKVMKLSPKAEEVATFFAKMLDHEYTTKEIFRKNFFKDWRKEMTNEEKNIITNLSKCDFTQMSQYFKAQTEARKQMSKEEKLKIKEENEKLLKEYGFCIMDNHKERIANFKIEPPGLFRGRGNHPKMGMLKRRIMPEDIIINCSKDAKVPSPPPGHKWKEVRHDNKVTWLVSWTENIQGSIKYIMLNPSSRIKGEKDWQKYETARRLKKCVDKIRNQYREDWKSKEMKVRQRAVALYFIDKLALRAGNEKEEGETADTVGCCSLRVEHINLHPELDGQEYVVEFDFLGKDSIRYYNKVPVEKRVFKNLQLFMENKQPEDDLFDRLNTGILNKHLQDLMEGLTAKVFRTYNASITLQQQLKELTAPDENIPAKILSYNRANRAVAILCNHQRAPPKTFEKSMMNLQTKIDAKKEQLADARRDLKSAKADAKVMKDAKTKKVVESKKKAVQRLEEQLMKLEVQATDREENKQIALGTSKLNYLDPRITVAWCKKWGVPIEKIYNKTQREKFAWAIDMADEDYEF
In short: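 117-bp oligonucleotide containing Top1 cleavage sites, 3'-end labeled with [α-32P]-dGTP by Klenow fill-in. About 2 nM substrate incubated with recombinant Top1 and various compound concentrations for 20 min at 25 °C in 10 mM Tris-HCl pH 7.5, 50 mM KCl, 5 mM MgCl2, 0.1 mM EDTA, 15 μg/mL BSA. Stopped with 0.5% SDS, run on 20% denaturing PAGE, phosphorimaged.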

MCF7 = experiment: Antiproliferative activity against human MCF7 cells by SRB assay; assay type: functional; in short: as §1
HOP-62 = experiment: Antiproliferative activity against human HOP62 cells by SRB assay; assay type: functional; in short: as §1
SF-539 = experiment: Antiproliferative activity against human SF539 cells by SRB assay; assay type: functional; in short: as §1
UACC-62 = experiment: Antiproliferative activity against human UACC62 cells by SRB assay; assay type: functional; in short: as §1
OVCAR-3 = experiment: Antiproliferative activity against human OVCAR3 cells by SRB assay; assay type: functional; in short: as §1
HCT-116 = experiment: Antiproliferative activity against human HCT116 cells by SRB assay; assay type: functional; in short: as §1
DU-145 = experiment: Antiproliferative activity against human DU145 cells by SRB assay; assay type: functional; in short: as §1

SMILES	GI50 (SN12C) [µM]	inhibition [1] [%]	GI50 (MCF7) [µM]	GI50 (HOP-62) [µM]	GI50 (SF-539) [µM]	GI50 (UACC-62) [µM]	GI50 (OVCAR-3) [µM]	GI50 (HCT-116) [µM]	GI50 (DU-145) [µM]
O=C1c2ccccc2-c2c1c1ccccc1c(=O)n2C[C@H](O)[C@@H](O)[C@H](O)CO	2.24	50	1.74	3.23	7.94	2.88	24	3.39	
O=C1c2ccccc2-c2c1c1ccccc1c(=O)n2C[C@H](O)[C@@H](O)[C@H](O)[C@H](O)CO		50							
NCC(O)Cn1c2c(c3ccccc3c1=O)C(=O)c1ccccc1-2 (racemic)	0.206	50	0.198	0.276	0.344	0.318	1.32	0.263	0.13
COc1cc2c3c(n(CCCNCCO)c(=O)c2cc1OC)-c1cc2c(cc1C3=O)OCO2 [LMP-744]		> 95	< 0.01		0.04		0.5		
C[C@@H](O)Cn1c2c(c3ccccc3c1=O)C(=O)c1ccccc1-2	9.33	75	3.23	3.39	6.31	10.2	21.4	5.52	8.32
O=C1c2ccccc2-c2c1c1ccccc1c(=O)n2C[C@H](O)[C@@H](O)[C@@H](O)[C@H](O)CO		20							
O=C1c2ccccc2-c2c1c1ccccc1c(=O)n2C[C@@H](O)[C@H](O)[C@H](O)CO	20	50	4.57	8.71	7.59	7.41	> 100		16.6
COc1cc2c3c(n(CCCN4CCOCC4)c(=O)c2cc1OC)-c1cc2c(cc1C3=O)OCO2 [INDOTECAN]		> 95	0.37						
COc1cc2c3c(n(C)c(=O)c2cc1OC)-c1cc2c(cc1C3=O)OCO2	68		1.58	1.3		4.2		35	37
O=C1c2ccccc2-c2c1c1ccccc1c(=O)n2C[C@H](O)[C@H](O)[C@H](O)[C@H](O)CO	3.39		1.78	3.23	5.75	2.95	13.8	4.17	3.31
O=C1c2ccccc2-c2c1c1ccccc1c(=O)n2C[C@@H](O)CO	3.77	50	3.04	3.79	5.72	4.36	16.1	4.47	2.34
O=C1c2ccccc2-c2c1c1ccc([N+](=O)[O-])cc1c(=O)n2C[C@H](O)[C@@H](O)[C@H](O)[C@H](O)CO	17.7	> 95	0.88	7.35	2.61	2.98	4.26	5.08	4.76
O=C1c2ccccc2-c2c1c1ccc([N+](=O)[O-])cc1c(=O)n2C[C@H](O)CO	0.241	> 95	0.016	0.089	0.157	0.098	0.309	0.025	0.04
O=C1c2ccccc2-c2c1c1ccccc1c(=O)n2CC(O)CO (racemic)	2.95	50	3.55	7.76	5.89	7.58	18.6	4.36	2.88
CC(CO)n1c2c(c3ccccc3c1=O)C(=O)c1ccccc1-2 (racemic)	37.1	20	34.4	17.6	14.4	11.7	25.7	15.9	23.7
C[C@H](O)Cn1c2c(c3ccccc3c1=O)C(=O)c1ccccc1-2		75							
O=C(CO)Cn1c2c(c3ccccc3c1=O)C(=O)c1ccccc1-2	81.3	20	32.3	40.7	20	58.9	5.23	30.9	17.8
O=C1c2ccccc2-c2c1c1ccccc1c(=O)n2C[C@H](O)CO	6.92	75	4.9	5.01	7.41	5.37	14.5		5.75
O=C1c2ccccc2-c2c1c1ccccc1c(=O)n2C[C@H](O)[C@H](O)[C@H](O)CO	2.4	0	1.38	2.95	2.14	3.23	13.5	3.39	1.32
COc1cc2c3c(n(C[C@H](O)CO)c(=O)c2cc1OC)-c1ccccc1C3=O	0.501	75	0.097	0.336	0.214	0.144	0.287	0.23	0.419
O=C1c2ccccc2-c2c1c1ccccc1c(=O)n2C[C@@H](O)[C@@H](O)[C@H](O)CO	5.01	75	1.9	6.46	11.2	6.31	13.2	3.39	3.98
C[C@H](CO)n1c2c(c3ccccc3c1=O)C(=O)c1ccccc1-2		20							
CC(O)Cn1c2c(c3ccccc3c1=O)C(=O)c1ccccc1-2 (racemic)	3.98	20	3.8	3.46	6.76	6.16	16.2	5.75	4.36
CC[C@@]1(O)C(=O)OCc2c1cc1n(c2=O)Cc2cc3ccccc3nc2-1 [CAMPTOTHECIN]			0.01						
O=C1c2ccccc2-c2c1c1ccccc1c(=O)n2C[C@@H](O)[C@@H](O)[C@H](O)[C@H](O)CO		20							
COc1cc2c3c(n(CCCn4ccnc4)c(=O)c2cc1OC)-c1cc2c(cc1C3=O)OCO2 [INDIMITECAN]		> 95	0.01						
C[C@@H](CO)n1c2c(c3ccccc3c1=O)C(=O)c1ccccc1-2		50							
